From ChEMBL document CHEMBL1772991, “Synthesis and structure-activity relationship of tricyclic carboxylic acids as novel anti-histamines” (Bioorg Med Chem, 2011)
pIC50: −log10 of the molar value.

Key:
[1] = Oral bioavailability in fasted rat at 10 mg/kg after 24 hrs; type: ADME, organism-based; details: in vivo
How it was run: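 Fasted male rats (n = 3 per route). Dosing: 1 mg/kg i.v. in 5% glucose/0.1 N HCl (9:1), or 10 mg/kg p.o. as a 0.5% methylcellulose suspension. Jugular blood sampled up to 24 h (po: 15, 30 min, 1, 2, 4, 6, 24 h) and plasma stored at -70 °C. AUCs taken from plasma concentration–time courses. BA = (AUCpo/Dpo)/(AUCiv/Div) × 100.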

Histamine H1 receptor = Histamine H1 receptor (Homo sapiens, UniProt P35367); assay: Displacement of [3H]pyrilamine from human histamine H1 receptor expressed in CHO-K1 cells after 60 mins by scintillation counting; type: cell-based
Mus musculus [2] = assay: In vivo antihistaminic activity at histamine H1 receptor in ddY mouse assessed as inhibition of histamine-induced skin vascular permeability at 3 mg/kg, po administered 1 hr before histamine challenge by Evan's blue staining; type: functional
How it was run: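 Female ddY mice, 8 weeks old, dosed orally at 3 mg/kg as a suspension in 0.5% methylcellulose, 1 h before intradermal histamine ([…]) into back skin, following i.v. Evans blue. Mice sacrificed 30 min after histamine; dyed area measured. % inhibition, mean ± SE of six mice.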

[3] = Permeability from apical to basolateral side of human Caco2 cells after 120 mins; details: Caco-2
Mus musculus [4] = species on record: Mus musculus; assay: Ex vivo receptor occupancy of histamine H1 receptor in mouse brain at ED70 after 30 mins by scintillation counting; type: functional
Mus musculus [5] = assay: Antiinflammatory activity in ovalbumin-sensitized BALB/c mouse biphasic allergic model assessed as late type reaction at 10 mg/kg, po administered 1 hr before ovalbumin challenge measured 24 hrs after elicitation by ear swelling assay; type: functional
How it was run: (§1)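 Female Balb/c mice, 8 weeks old, sensitized i.p. with OVA plus alum. Two weeks later, compound given orally as a 0.5% methylcellulose suspension at 10 mg/kg, 1 h before intradermal OVA into the ear.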

Mus musculus [6] = assay: Antiinflammatory activity in ovalbumin-sensitized BALB/c mouse biphasic allergic model assessed as immediate type reaction at 10 mg/kg, po administered 1 hr before ovalbumin challenge measured 1 hr after elicitation by ear swelling assay; type: functional; how it was run: as §1
Mus musculus [7] = species on record: Mus musculus; assay: animal or person; type: functional; details: ddY, po
[8] = molecular target: T1, Adrenergic receptor alpha-1 (Homo sapiens, UniProt P35348+P25100+P35368); assay: Displacement of [3H]prazosin from human adrenergic alpha1 expressed in CHO-K1 cells after 30 mins by scintillation counting; type: cell-based
T1 sequence (P35348 whole entry): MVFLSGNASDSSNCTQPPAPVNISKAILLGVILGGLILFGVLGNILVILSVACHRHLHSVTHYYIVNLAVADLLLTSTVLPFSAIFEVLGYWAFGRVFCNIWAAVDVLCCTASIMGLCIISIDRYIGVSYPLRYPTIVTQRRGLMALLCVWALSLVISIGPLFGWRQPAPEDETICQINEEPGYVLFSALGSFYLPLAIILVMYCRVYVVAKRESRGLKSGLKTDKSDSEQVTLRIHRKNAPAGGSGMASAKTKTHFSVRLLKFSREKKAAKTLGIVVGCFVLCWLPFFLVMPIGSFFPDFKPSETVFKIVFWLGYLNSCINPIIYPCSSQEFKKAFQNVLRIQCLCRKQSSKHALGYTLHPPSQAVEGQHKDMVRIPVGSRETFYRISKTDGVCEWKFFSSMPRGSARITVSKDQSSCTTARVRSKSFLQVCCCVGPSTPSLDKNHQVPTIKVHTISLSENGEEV
T1 sequence (P25100 whole entry): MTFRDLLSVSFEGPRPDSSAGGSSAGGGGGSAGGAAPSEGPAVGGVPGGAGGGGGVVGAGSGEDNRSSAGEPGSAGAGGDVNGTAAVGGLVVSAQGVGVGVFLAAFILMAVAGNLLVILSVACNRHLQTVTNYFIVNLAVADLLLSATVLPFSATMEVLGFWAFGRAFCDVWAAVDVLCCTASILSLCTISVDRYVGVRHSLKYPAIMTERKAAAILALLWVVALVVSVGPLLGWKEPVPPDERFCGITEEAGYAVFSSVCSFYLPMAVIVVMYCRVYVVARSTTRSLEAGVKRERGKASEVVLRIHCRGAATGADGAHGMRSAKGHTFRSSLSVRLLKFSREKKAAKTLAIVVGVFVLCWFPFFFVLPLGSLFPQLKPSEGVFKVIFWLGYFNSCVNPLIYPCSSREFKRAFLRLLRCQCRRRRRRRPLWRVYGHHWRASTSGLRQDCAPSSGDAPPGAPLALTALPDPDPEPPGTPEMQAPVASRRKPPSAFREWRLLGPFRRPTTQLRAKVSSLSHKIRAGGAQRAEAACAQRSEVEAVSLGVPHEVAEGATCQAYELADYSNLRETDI
T1 sequence (P35368 whole entry): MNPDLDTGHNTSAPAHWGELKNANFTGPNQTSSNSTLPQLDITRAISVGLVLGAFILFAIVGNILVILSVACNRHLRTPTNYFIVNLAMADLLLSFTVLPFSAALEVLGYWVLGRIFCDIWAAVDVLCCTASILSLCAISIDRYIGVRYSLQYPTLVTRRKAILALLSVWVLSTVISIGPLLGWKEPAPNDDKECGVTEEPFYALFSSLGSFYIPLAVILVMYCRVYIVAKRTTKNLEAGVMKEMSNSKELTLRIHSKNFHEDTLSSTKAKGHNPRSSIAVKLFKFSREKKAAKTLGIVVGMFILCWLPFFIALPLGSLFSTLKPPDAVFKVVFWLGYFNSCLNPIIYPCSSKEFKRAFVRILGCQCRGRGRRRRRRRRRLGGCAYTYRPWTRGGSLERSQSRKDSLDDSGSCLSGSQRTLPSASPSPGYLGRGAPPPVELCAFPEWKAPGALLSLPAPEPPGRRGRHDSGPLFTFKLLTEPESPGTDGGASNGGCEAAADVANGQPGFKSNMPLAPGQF
How it was run: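 Membranes from stable recombinant CHO-K1 cells expressing human α1 adrenoceptor were incubated with graded compound concentrations and 0.3 nM [3H]-prazosin in 50 mM Tris-HCl pH 7.6 for 30 min at room temperature. Nonspecific binding was defined with 1 µM prazosin. Samples were filtered on GF/B, washed and scintillation counted; specific binding is total minus nonspecific. Single experiment.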

Homo sapiens = species on record: Homo sapiens; assay: Ratio of IC50 for human adrenergic alpha1 to IC50 for human histamine H1 receptor

Histamine H1 receptor, sequence (P35367 whole entry): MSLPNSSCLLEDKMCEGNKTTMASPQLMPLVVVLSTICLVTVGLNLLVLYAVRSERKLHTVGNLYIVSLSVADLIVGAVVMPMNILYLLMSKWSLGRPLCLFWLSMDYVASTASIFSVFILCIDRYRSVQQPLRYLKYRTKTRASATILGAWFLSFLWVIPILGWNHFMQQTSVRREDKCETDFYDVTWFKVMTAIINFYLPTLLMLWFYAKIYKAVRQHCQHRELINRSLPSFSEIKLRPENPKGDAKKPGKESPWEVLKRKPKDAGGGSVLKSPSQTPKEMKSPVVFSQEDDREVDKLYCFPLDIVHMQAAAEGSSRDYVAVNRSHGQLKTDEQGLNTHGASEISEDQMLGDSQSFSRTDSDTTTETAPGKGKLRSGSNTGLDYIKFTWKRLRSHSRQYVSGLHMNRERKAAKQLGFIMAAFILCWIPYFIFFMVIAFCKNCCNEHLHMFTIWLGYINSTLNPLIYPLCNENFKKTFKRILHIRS

Row | Compound | pIC50 (Histamine H1 receptor) | Papp A→B at 2 h [3] [×10⁻⁶ cm/s] | also measured
1 | Cn1c(N2CCN(CC/C=C3/c4ccccc4COc4ccc(C(=O)O)cc43)CC2)cc(=O)n(C)c1=O | 6.49 | – | –
2 | Cn1c(N2CCCN(CC/C=C3/c4ccccc4CCc4ccc(CC(=O)O)cc43)CC2)cc(=O)n(C)c1=O | 6.87 | 4.8 | –
3 | CC(C)(C(=O)O)c1ccc(C(O)CCCN2CCC(C(O)(c3ccccc3)c3ccccc3)CC2)cc1 (stereo not drawn) [FEXOFENADINE] | – | – | Activity (Mus musculus [4]): 12%; inhibition in vivo at 10 mg/kg (Mus musculus [5]): 6%; inhibition in vivo at 10 mg/kg (Mus musculus [6]): 61%
4 | Cn1c(N2CCN(CC/C=C3\c4ccccc4COc4ccc(CC(=O)O)cc43)CC2)cc(=O)n(C)c1=O | 6.27 | 4.7 | –
5 | CN1CCC(=C2c3ccccc3CC(=O)c3sccc32)CC1 [KETOTIFEN] | – | – | ED70 (Mus musculus [7]): 0.067 mg/kg; inhibition in vivo at 10 mg/kg (Mus musculus [5]): 3%; inhibition in vivo at 10 mg/kg (Mus musculus [6]): 119%
6 | Cn1c(N2CCN(CC/C=C3/c4ccccc4COc4ccc(CC(=O)O)cc43)CC2)cc(=O)n(C)c1=O | 7.08 | 7.3 | bioavailability [1]: 76%; inhibition in vivo at 3 mg/kg (Mus musculus [2]): 53%; inhibition in vivo at 10 mg/kg (Mus musculus [5]): 78%; IC50 [8]: 4800 nM; Ratio IC50 (Homo sapiens): 57; inhibition in vivo at 10 mg/kg (Mus musculus [6]): 105%
7 | Cn1c(N2CCCN(CC/C=C3/c4ccccc4COc4ccc(C(=O)O)cc43)CC2)cc(=O)n(C)c1=O | 7.20 | 3.8 | –
8 | Cn1c(N2CCN(CC/C=C3/c4ccccc4CCc4ccc(CC(=O)O)cc43)CC2)cc(=O)n(C)c1=O | 6.71 | 14.7 | –
9 | Cn1c(N2CCN(CCCN3c4ccccc4Sc4ccc(CC(=O)O)cc43)CC2)cc(=O)n(C)c1=O | – | – | Activity (Mus musculus [4]): 38%; inhibition in vivo at 3 mg/kg (Mus musculus [2]): 82%; ED70 (Mus musculus [7]): 1.61 mg/kg; inhibition in vivo at 10 mg/kg (Mus musculus [5]): 64%; IC50 [8]: 430 nM; Ratio IC50 (Homo sapiens): 11; inhibition in vivo at 10 mg/kg (Mus musculus [6]): 73%
10 | Cn1c(N2CCCN(CCCN3c4ccccc4CCc4ccc(C(C)(C)C(=O)O)cc43)CC2)cc(=O)n(C)c1=O | 7.12 | 7 | bioavailability [1]: 14%; inhibition in vivo at 3 mg/kg (Mus musculus [2]): 67%
11 | Cn1c(N2CCCN(CC/C=C3/c4ccccc4COc4ccc(CC(=O)O)cc43)CC2)cc(=O)n(C)c1=O | 7.04 | 4 | inhibition in vivo at 3 mg/kg (Mus musculus [2]): 32%
12 | Cn1c(N2CCCN(CC/C=C3/c4ccccc4CCc4ccc(C(=O)O)cc43)CC2)cc(=O)n(C)c1=O | 6.82 | 6.9 | –

Continued, in another order:

Row | pIC50 (Histamine H1 receptor) | Papp A→B at 2 h [3] [×10⁻⁶ cm/s] | Compound | also measured
13 | 7.39 | 6.3 | Cn1c(N2CCCN(CCCN3c4ccccc4COc4ccc(C(=O)O)cc43)CC2)cc(=O)n(C)c1=O | bioavailability [1]: 23%; inhibition in vivo at 3 mg/kg (Mus musculus [2]): 87%
14 | 6.28 | 1.6 | Cn1c(N2CCCN(CCCN3c4cc(C(=O)O)ccc4COc4ccccc43)CC2)cc(=O)n(C)c1=O | –
15 | 7.27 | 2.6 | Cn1c(N2CCCN(CCCN3c4ccccc4CCc4ccc(CC(=O)O)cc43)CC2)cc(=O)n(C)c1=O | –
16 | 7.15 | 4.4 | Cn1c(N2CCCN(CCCN3c4ccccc4CCc4ccc(C(=O)O)cc43)CC2)cc(=O)n(C)c1=O | bioavailability [1]: 33%; inhibition in vivo at 3 mg/kg (Mus musculus [2]): 50%; inhibition in vivo at 10 mg/kg (Mus musculus [5]): 46%; inhibition in vivo at 10 mg/kg (Mus musculus [6]): 30%
17 | 6.89 | 1.9 | CC(C(=O)O)c1ccc2c(c1)N(CCCN1CCCN(c3cc(=O)n(C)c(=O)n3C)CC1)c1ccccc1CO2 (stereo not drawn) | –
18 | 6.82 | 4.6 | Cn1c(N2CCCN(CCCN3c4ccccc4COc4ccc(C(C)(C)C(=O)O)cc43)CC2)cc(=O)n(C)c1=O | –
19 | 6.89 | 1.6 | Cn1c(N2CCCN(CCCN3c4ccccc4COc4ccc(CC(=O)O)cc43)CC2)cc(=O)n(C)c1=O | –
20 | 6.59 | 3 | Cn1c(N2CCN(CCCN3c4ccccc4COc4ccc(CC(=O)O)cc43)CC2)cc(=O)n(C)c1=O | –
21 | 6.85 | – | Cn1c(N2CCN(CCCN3c4ccccc4COc4ccc(C(=O)O)cc43)CC2)cc(=O)n(C)c1=O | Activity (Mus musculus [4]): 20%
